Experimental data taken from ChEMBL document CHEMBL1131080, “Structure-based design and synthesis of high affinity tripeptide ligands of the Grb2-SH2 domain” (J Med Chem, 1998).

Experiments:
[1] = molecular target: T1, Growth factor receptor-bound protein 2 (Homo sapiens, UniProt P62993); assay: Inhibition of Grb2-SH2 domain binding to phospho-EGF receptor intracellular C-terminal domain; format: biochemical
How it was run: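 Phosphorylated MBP-EGFR C-terminal domain (residues 976–1210, expressed in E. coli) is immobilized on plates and incubated with GST/Grb2-SH2 in the presence of phosphopeptide or buffer. Bound SH2 is detected with rabbit anti-GST and HRP anti-rabbit antibody, using TMB substrate read at 655 nm. Inhibition is the % absorbance reduction versus no inhibitor; IC50 comes from nonlinear regression.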

[2] = molecular target: T1, Growth factor receptor-bound protein 2; assay: Inhibition of Grb2 SH2 domain binding to biotinylated phosphopeptide
How it was run: (§1)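 Competition ELISA. Biotinylated phosphopeptide (10 ng/mL in 50 mM Tris, pH 7.5) is captured overnight at 4 °C on streptavidin-coated plates. Wells then receive GST-SH2 fusion (Grb2 3.2 ng/mL, Lck 3.2 ng/mL, p85 N-terminal 0.7 ng/mL) with varying unlabeled peptide or buffer, in TBS/0.1% Tween. Detection is rabbit anti-GST, then peroxidase anti-rabbit IgG with TMB. IC50 comes from nonlinear regression of % absorbance reduction.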

[3] = molecular target: Tyrosine-protein kinase Lck (Homo sapiens, UniProt P06239); assay: Inhibition of p56lck SH2 domain binding to biotinylated phosphopeptide; how it was run: as §1
Sequence of Tyrosine-protein kinase Lck (P06239 whole entry, the tested form may be a part): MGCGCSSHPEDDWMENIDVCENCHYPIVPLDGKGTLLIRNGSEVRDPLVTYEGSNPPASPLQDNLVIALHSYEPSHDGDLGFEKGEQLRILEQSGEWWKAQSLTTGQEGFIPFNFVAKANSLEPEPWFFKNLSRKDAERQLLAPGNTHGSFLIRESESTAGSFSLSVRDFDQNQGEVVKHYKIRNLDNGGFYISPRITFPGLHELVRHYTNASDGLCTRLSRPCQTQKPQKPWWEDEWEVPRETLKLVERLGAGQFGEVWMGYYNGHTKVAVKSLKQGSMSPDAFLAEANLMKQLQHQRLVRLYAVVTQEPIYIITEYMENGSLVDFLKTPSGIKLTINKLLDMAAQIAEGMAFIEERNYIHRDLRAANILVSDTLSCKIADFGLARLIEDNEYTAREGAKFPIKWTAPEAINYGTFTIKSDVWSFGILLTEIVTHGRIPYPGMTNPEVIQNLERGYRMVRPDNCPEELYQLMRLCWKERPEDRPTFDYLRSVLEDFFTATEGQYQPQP

[4] = Inhibition of p85 SH2 domain binding to biotinylated phosphopeptide; how it was run: as §1

T1 sequence (P62993 whole entry, the tested form may be a part): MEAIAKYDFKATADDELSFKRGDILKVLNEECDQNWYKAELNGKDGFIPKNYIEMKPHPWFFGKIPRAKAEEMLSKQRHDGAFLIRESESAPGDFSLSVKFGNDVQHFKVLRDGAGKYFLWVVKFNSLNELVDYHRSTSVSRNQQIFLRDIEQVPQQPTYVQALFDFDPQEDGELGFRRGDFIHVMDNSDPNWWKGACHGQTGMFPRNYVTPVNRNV

SMILES | IC50 [1] [nM] | IC50 [2] [nM] | IC50 [3] [nM] | IC50 [4] [nM]
CC[C@H](C)[C@H](NC(=O)[C@@H](N)Cc1ccc(OP(=O)(OC(C)=O)OC(C)=O)cc1)C(=O)N[C@@H](CC(=O)NCCC(C)C)C(=O)O | 3100 | – | – | –
CC[C@H](C)[C@H](NC(=O)[C@@H](N)Cc1ccc(OP(=O)(OC(C)=O)OC(C)=O)cc1)C(=O)N[C@@H](CC(N)=O)C(=O)O | 8900 | – | – | –
CCCCC(CC)CNC(=O)C[C@H](NC(=O)[C@@H](NC(=O)[C@@H](N)Cc1ccc(OP(=O)(OC(C)=O)OC(C)=O)cc1)[C@@H](C)CC)C(=O)O (stereo not given in full) | 1600 | – | – | –
CC[C@H](C)[C@H](NC(=O)[C@@H](N)Cc1ccc(OP(=O)(OC(C)=O)OC(C)=O)cc1)C(=O)N[C@@H](CC(=O)NCCCc1ccccc1)C(=O)O | 2300 | – | – | –
CC[C@H](C)[C@H](NC(=O)[C@@H](N)Cc1ccc(OP(=O)(OC(C)=O)OC(C)=O)cc1)C(=O)N[C@@H](CC(=O)NCCCc1cccc2ccccc12)C(=O)O | 330 | 580 | > 10000 | > 10000
CC[C@H](C)[C@H](NC(=O)[C@@H](N)Cc1ccc(OP(=O)(OC(C)=O)OC(C)=O)cc1)C(=O)N[C@@H](CC(=O)NCCCc1ccc(Cl)cc1Cl)C(=O)O | 1500 | – | – | –
CC[C@H](C)[C@H](NC(=O)[C@@H](N)Cc1ccc(OP(=O)(OC(C)=O)OC(C)=O)cc1)C(=O)N[C@@H](CC(=O)NCC(C)C)C(=O)O | 3200 | – | – | –
